Experimental data as given in paper PMC7931646 (The Journal of Experimental Medicine, 2021).
pIC50: −log10 of the molar value. ≈ marks a conversion by molar mass, not a printed value. Like-named read-outs stand apart in the source and are kept apart here.

Columns and labels:
CSF Aβ42 = settings: human, ref Ahn et al., 2020, cited from earlier work; for CSF Aβ42 levels lowered: MAD study
[1] = Kinetic aqueous solubility, PBS pH 7.4; format: physicochemical; settings: PBS buffer, pH 7.4, aqueous buffer, kinetic from dmso stock
Method in brief: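 Kinetic solubility in PBS at pH 7.4, read by UV/Vis absorbance and reported in micromolar.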

hERG channel = hERG channel (Homo sapiens, UniProt Q12809); test: Patch-Xpress patch-clamp hERG assay in HEK-293 cells; format: cell-based
hERG channel, sequence (Q12809 whole entry, canonical isoform): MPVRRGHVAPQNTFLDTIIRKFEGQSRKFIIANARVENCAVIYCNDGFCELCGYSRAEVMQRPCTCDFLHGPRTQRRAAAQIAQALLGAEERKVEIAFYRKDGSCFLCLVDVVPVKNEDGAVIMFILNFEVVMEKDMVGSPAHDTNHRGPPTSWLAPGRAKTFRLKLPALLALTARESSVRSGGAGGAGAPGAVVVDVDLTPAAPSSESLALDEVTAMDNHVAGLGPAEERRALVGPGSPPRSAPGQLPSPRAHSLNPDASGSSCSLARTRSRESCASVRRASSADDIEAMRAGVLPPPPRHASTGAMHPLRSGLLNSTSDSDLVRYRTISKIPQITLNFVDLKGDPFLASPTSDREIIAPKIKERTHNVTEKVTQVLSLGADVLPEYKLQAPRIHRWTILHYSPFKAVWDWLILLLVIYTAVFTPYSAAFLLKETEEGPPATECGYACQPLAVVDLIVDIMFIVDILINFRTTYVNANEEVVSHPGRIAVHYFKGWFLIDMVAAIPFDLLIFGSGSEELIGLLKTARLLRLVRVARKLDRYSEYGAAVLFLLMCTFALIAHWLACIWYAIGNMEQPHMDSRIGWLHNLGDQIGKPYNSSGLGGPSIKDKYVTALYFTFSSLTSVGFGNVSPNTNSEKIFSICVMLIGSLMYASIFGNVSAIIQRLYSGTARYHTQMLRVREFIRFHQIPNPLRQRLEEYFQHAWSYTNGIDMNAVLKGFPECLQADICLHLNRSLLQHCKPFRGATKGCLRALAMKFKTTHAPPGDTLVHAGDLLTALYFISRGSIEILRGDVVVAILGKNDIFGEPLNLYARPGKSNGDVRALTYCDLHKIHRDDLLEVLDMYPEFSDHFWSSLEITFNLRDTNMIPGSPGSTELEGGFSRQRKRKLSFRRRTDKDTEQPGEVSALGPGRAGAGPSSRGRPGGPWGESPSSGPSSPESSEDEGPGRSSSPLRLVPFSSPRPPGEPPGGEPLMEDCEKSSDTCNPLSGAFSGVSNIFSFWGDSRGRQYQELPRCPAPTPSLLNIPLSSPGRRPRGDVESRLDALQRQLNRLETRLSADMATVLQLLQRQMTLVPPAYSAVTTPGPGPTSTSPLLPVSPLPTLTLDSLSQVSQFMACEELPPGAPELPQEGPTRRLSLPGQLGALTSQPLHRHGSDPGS

CYP450 3A4 = CYP450 3A4 (Homo sapiens, UniProt P08684); test: CYP450 inhibition, recombinant isoform; format: in vitro ADME
CYP450 3A4, sequence (P08684 whole entry, canonical isoform): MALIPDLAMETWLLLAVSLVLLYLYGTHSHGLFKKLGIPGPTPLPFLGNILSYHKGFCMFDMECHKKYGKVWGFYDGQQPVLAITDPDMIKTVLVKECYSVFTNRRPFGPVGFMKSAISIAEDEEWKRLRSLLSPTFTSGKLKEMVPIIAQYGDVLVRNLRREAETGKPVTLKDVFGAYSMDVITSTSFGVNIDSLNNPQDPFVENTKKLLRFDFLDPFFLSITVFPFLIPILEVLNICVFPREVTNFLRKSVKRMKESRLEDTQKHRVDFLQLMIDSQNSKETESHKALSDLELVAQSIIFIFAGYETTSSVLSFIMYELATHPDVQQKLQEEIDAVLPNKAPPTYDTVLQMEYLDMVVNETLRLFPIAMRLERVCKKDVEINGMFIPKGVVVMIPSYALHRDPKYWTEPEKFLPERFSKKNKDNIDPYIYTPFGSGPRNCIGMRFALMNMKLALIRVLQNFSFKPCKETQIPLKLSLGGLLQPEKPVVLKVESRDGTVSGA
Method in brief: (§1)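 Recombinant human CYP450 isoforms were incubated with isoform-specific probe substrates; for CYP3A4 these were midazolam and testosterone. Inhibition was quantified by LC-MS/MS analysis of probe-substrate turnover.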

[2] = Liver microsomal stability, mouse; format: in vitro ADME; settings: liver microsomes
Method in brief: (§2)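 Test compound at 1 µM was incubated for 30 min with liver microsomes at 1 mg/ml (human, rat or mouse). Result is percent of parent compound remaining.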

CYP450 1A2 = target: T1, CYP450 1A2 (Homo sapiens, UniProt P05177); test: CYP450 inhibition, recombinant isoform; format: in vitro ADME
T1 sequence (P05177 1-516): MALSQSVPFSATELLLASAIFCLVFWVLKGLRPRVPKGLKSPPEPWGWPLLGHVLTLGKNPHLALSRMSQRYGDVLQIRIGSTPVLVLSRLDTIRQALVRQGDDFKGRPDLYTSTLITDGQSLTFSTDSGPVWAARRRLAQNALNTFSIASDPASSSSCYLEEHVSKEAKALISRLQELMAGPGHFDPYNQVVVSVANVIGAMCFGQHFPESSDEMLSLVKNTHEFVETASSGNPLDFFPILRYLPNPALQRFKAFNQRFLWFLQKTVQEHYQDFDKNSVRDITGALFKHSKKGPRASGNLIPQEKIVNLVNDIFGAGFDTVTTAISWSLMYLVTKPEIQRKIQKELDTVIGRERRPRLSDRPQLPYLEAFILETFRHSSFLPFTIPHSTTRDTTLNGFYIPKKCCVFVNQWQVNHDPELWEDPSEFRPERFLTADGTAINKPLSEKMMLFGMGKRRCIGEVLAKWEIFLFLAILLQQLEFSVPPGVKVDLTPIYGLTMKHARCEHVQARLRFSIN
Method in brief: as §1

[3] = Kinetic solubility in simulated intestinal fluids; format: physicochemical; settings: for FaSSIF dissolved compound concentration: FaSSIF pH 6.5, UV/Vis absorbance; for FeSSIF dissolved compound concentration: FeSSIF pH 5.8, UV/Vis absorbance
Method in brief: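 Dissolved test compound concentration in FaSSIF or FeSSIF simulated intestinal fluids, determined by UV/Vis absorbance.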

[4] = Plasma protein binding, equilibrium dialysis; format: in vitro ADME; settings: mouse
Method in brief: (§3)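 Equilibrium dialysis of test compound in human, rat or mouse plasma against buffer across a semipermeable membrane. Compound concentrations in both compartments were measured by LC/MS, and percent bound was derived from them.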

[5] = Plasma protein binding, equilibrium dialysis; format: in vitro ADME; settings: rat
Method in brief: as §3

CYP450 2C9 = CYP450 2C9 (Homo sapiens, UniProt P11712); test: CYP450 inhibition, recombinant isoform; format: in vitro ADME
CYP450 2C9, sequence (P11712 whole entry, canonical isoform): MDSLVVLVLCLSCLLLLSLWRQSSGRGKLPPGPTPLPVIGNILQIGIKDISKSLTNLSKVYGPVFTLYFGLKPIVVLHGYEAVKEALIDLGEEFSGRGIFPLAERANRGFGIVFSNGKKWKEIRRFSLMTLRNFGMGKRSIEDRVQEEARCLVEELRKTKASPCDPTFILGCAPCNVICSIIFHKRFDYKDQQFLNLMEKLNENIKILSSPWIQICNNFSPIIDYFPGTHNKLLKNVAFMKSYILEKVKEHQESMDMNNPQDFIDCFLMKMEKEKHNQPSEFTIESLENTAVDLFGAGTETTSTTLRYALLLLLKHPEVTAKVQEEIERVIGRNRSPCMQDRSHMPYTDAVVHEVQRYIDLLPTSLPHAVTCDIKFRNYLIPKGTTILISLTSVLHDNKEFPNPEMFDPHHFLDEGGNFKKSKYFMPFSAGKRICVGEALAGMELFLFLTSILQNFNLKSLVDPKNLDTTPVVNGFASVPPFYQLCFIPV

[6] = Plasma protein binding, equilibrium dialysis; format: in vitro ADME; settings: human
Method in brief: as §3

[7] = GLP 28-d IND-enabling safety/toxicology study of compound 1 in NHPs; format: in vivo, NHP; settings: data not shown
[8] = system: S. typhimurium bacterial strains TA98, TA100, TA1535, TA1537; test: Non-GLP screening; format: cell-based, Salmonella typhimurium; settings: 5–100 µM, with and without Aroclor-induced rat liver S9
Method in brief: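 Non-GLP mini-Ames screen using S. typhimurium TA98, TA100, TA1535 and TA1537, with and without Aroclor-induced rat liver S9. Test article was applied at 5–100 µM. Read-out was bacterial growth from reversion of the histidine mutation.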

CYP450 2D6 = CYP450 2D6 (Homo sapiens, UniProt P10635); test: CYP450 inhibition, recombinant isoform; format: in vitro ADME
CYP450 2D6, sequence (P10635 whole entry, canonical isoform): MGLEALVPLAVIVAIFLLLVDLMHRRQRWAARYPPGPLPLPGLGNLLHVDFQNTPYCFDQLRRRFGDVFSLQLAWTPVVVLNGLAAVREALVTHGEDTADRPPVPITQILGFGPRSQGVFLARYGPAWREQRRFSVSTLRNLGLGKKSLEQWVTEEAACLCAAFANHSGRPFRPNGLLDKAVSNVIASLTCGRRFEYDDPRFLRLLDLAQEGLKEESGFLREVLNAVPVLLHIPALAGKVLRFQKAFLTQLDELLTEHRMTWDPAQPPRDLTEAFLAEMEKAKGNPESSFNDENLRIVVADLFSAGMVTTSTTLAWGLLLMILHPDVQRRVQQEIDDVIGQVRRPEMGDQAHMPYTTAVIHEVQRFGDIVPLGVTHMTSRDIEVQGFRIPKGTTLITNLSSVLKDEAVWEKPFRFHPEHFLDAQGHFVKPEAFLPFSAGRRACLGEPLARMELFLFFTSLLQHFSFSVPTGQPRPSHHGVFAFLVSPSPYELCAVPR
Method in brief: as §1

[9] = Liver microsomal stability, rat; format: in vitro ADME; settings: liver microsomes
Method in brief: as §2

[10] = GLP 28-d IND-enabling safety/toxicology study of compound 1 in rats; format: in vivo, rat; settings: data not shown
[11] = system: S. typhimurium strains TA1535, TA1537, TA98, TA100 and E. coli strain WP2 (uvrA); test: GLP Salmonella–Escherichia coli/microsome plate incorporation; format: cell-based, Salmonella typhimurium; settings: S. typhimurium TA98 and TA100, only with Aroclor-induced rat liver S9; data not shown
Method in brief: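 GLP plate-incorporation mutagenicity test using S. typhimurium TA1535, TA1537, TA98 and TA100 and E. coli WP2 (uvrA). Each strain was run with and without a metabolic activation mix of Aroclor 1254–induced rat liver microsomes (S9). Read-out is revertant bacterial growth.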

CYP450 2C19 = CYP450 2C19 (Homo sapiens, UniProt P33261); test: CYP450 inhibition, recombinant isoform; format: in vitro ADME
CYP450 2C19, sequence (P33261 whole entry, canonical isoform): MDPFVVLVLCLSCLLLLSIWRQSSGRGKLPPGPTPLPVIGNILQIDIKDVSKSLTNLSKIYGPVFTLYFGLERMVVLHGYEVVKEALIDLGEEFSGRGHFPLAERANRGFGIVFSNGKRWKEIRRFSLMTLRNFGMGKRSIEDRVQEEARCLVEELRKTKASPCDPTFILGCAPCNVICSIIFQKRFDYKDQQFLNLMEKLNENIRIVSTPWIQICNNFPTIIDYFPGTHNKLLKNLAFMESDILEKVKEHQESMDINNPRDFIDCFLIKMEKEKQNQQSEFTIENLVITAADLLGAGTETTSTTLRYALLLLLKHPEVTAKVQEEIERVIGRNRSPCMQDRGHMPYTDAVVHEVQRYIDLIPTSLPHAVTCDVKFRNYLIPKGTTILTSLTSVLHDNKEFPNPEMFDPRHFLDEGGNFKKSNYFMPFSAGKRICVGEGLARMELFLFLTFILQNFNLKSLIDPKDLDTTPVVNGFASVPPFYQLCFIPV
Method in brief: as §1

[12] = Liver microsomal stability, human; format: in vitro ADME; settings: liver microsomes
Method in brief: as §2

MDR1-MDCK permeability = format: in vitro ADME; settings: dog
Method in brief: (§4)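 Transport across MDR1-MDCK cell monolayers. Apparent permeability was measured in the apical-to-basolateral direction (× 10−6 cm/s). Efflux ratio was calculated as Papp B-A / Papp A-B.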

P-glycoprotein (MDR1) = test: MDR1-MDCK permeability; format: in vitro ADME; settings: dog
Method in brief: as §4

plasma Aβ42 = settings: human, 250 mg, SAD study; ref Yu et al., 2014; cited from earlier work
[13] = ref Green et al., 2009; cited from earlier work
γ-secretase = settings: ref Green et al., 2009; cited from earlier work
CSF Aβ42 and Aβ40 = settings: human, 200 mg, ref Soares et al., 2016, cited from earlier work
[14] = CYP450 IC50 3A4 (m), probe substrate midazolam

| Compound | solubility kinetic [1] [µM] | pIC50 (hERG channel) | pIC50 (CYP450 3A4) | pIC50 (CYP450 3A4; [14]) | remaining at 0.5 h, 1 µM [2] [%] | pIC50 (CYP450 1A2) | FaSSIF dissolved compound concentration [3] | FeSSIF dissolved compound concentration [3] | fraction unbound [4] | fraction unbound [5] | pIC50 (CYP450 2C9) | fraction unbound [6] | Ames [8] | pIC50 (CYP450 2D6) | remaining at 0.5 h, 1 µM [9] [%] | pIC50 (CYP450 2C19) | remaining at 0.5 h, 1 µM [12] [%] | Papp A→B (MDR1-MDCK permeability) [×10⁻⁶ cm/s] | efflux ratio (P-glycoprotein (MDR1)) | also measured |
| --- | --- | --- | --- | --- | --- | --- | --- | --- | --- | --- | --- | --- | --- | --- | --- | --- | --- | --- | --- | --- |
| Cc1cn(-c2ccc3n(c2=O)CCN([C@@H](C)[C@@H]2CC[C@H](c4cc(F)c(Cl)cc4C(F)(F)F)O2)C3=O)cn1 [PF-06648671] | – | – | – | – | – | – | – | – | – | – | – | – | – | – | – | – | – | – | – | CSF Aβ42 levels lowered (CSF Aβ42; 100 mg): 44%; CSF Aβ42 levels lowered (CSF Aβ42; 200 mg): 59%; CSF Aβ42 levels lowered (CSF Aβ42; 360 mg): 65%; safety profile (CSF Aβ42; up to 360 mg qd for 14 d): good safety profile |
| COc1nc(-c2cc(C)c(N[C@@H](C)c3ccc(F)cc3)nn2)ccc1-n1cnc(C)c1 [Compound 1, (S)-N-(1-(4-fluorophenyl)ethyl)-6-(6-methoxy-5-(4-methyl-1H-imidazol-1-yl)pyridin-2-yl)-4-methylpyridazin-3-amine] | 6.6 (≈ 2.76 µg/mL) | 5.21 | 5.05 | 4.85 | 76 | 4.43 | >100/ >100 | >100/ >100 | 0.002 | 0.001 | 5.89 | 0.004 | Positive | 5.33 | 84 | 5.16 | 78 | 37.2 | 0.9 | finding in GLP 28-d IND-enabling study in NHPs [7]: evidence of corrected QT interval prolongation; finding in GLP 28-d IND-enabling study in rat [10]: potentially mutagenic metabolite(s); Ames assay results [11]: highly variable |
| COc1nc(/C=C/c2nc3n(n2)CCC[C@H]3c2ccccc2C(F)(F)F)ccc1-n1cnc(C)c1 [E2212] | – | – | – | – | – | – | – | – | – | – | – | – | – | – | – | – | – | – | – | maximal lowering of plasma Aβ42 levels (AUC0–24 h) (plasma Aβ42): 44.1% |
| C[C@@H](C(=O)O)c1ccc(-c2ccccc2)c(F)c1 [R-flurbiprofen] | – | – | – | – | – | – | – | – | – | – | – | – | – | – | – | – | – | – | – | efficacy in phase 3 human trials [13]: did not show efficacy; in vitro GSM activity (γ-secretase): weak |
| CNc1nc(Nc2ccc(-n3cnc(C)n3)c(OC)c2)nc2c1CC[C@H]2c1ccc(F)cc1 [BMS-932481] | – | – | – | – | – | – | – | – | – | – | – | – | – | – | – | – | – | – | – | maximal lowering of CSF Aβ40 levels (CSF Aβ42 and Aβ40; 2-wk MAD study): 74%; maximal lowering of CSF Aβ42 levels (CSF Aβ42 and Aβ40; 2-wk MAD study): 77%; stage 3 elevations in alanine amino transferase (CSF Aβ42 and Aβ40): two of six subjects |
| COc1nc(-c2cc(C)c(N[C@@H](C)c3c(F)cc(F)cc3F)nn2)ccc1-n1cnc(C)c1 [Compound 3, (S)-6-(6-methoxy-5-(4-methyl-1H-imidazol-1-yl)pyridin-2-yl)-4-methyl-N-(1-(2,4,6-trifluorophenyl)ethyl)pyridazin-3-amine] | < 1.3 | 5.51 | 4.77 | 4.72 | 100 | 5.44 | 79 | 82 | 0.003 | 0.003 | 5.89 | 0.003 | Negative | 4.70 | 100 | 4.89 | 100 | 30.2 | 1.1 | safety margin between Aβ42 IC50 and hERG IC20 (hERG channel): > 100 fold; IC20 (hERG channel; human, HEK-293 cells expressing hERG): 1 µM; CYP450 2C9 IC50 relative to Aβ42 IC50 (CYP450 2C9): over 200 fold |
